Experimental findings from PubChem BioAssay are described below.

Structures are written as SMILES. Calls of active or inactive are those of the source.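 Rule for the calls: active = duplicate-averaged activation above buffer control mean plus 5 SD of those controls; inactive = the rest.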

The experiment can be described thus: thallium flux activation in parental CHO cells, counter-screen for KCNQ1 potentiator project (AID 493006).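 For activation: fluorescence ratio of max minus min over baseline after K+ and Tl+ depolarization.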 The note with it: parental CHO-K1 cells, FluxOR thallium flux, at 10 µM; active compounds read high. The method, boiled down: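 Material: untransfected host CHO-K1 cells with FluxOR thallium dye. Timing: overnight 37 °C plating, 90 min RT dye, 20 min compound. Detection: kinetic FluxOR fluorescence, 10 s baseline, 110 s after stimulus. Read-out basis: max-minus-min fluorescence over baseline, percent of buffer-to-R-L3 span. Replicates: duplicate wells per compound, percent values averaged.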
A general note: A counterscreen serves to expose hits that act by an unwanted route or on another target.
As for `CCOC(=O)c1c(NC(=S)NCCc2ccccc2)sc2c1CC(C(C)C)OC2` (stereo not given), the result was inactive. As for `S=c1[nH]c(-c2ccccc2)cs1`, the activation was 380% (active). As to `CCc1ccc2[nH]c(C(=O)Nc3ccc(F)cc3Br)cc2c1`, the outcome was inactive. Regarding `COc1ccc(/C=C2/SC(=S)N(NS(=O)(=O)c3ccccc3)C2=O)cc1`, the activation was 195% (active).

For the compound `CCN(c1ccccc1)S(=O)(=O)c1ccc(OC)c(OC)c1`, the activation is 167% (active). Take `C[C@@H](NC(=O)[C@@H]1Cc2ccccc2CN1)C(=O)NC1CCCC1`: the outcome was inactive. Still for that read-out and setting: the value for `Cc1ccc(O)c(C(=O)CC(=O)c2cccc(F)c2)c1` was “inactive”.

For the compound `Cc1sc(-n2c(C)cc(/C=C3\SC(=S)NC3=O)c2C)c(C#N)c1C`, the activation is 145% (active). Regarding `Cc1csc(N/N=C/c2ccc([N+](=O)[O-])cc2)n1`, the result was inactive. Regarding `CCc1nc2sc3c(=O)[nH]cnc3c2c2c1CSC(C)(C)C2`, the result was inactive. Same read-out and setting: the value for `CC(C)C1=NN(C(=O)c2ccccc2)C(O)(C(C)(C)C)C1` (stereo not given) was “inactive”.

In the case of `C=C(C)CNC(=S)Nc1nc2c(cc1C(=O)OCC)CCCC2`, the activation was 143% (active). For the compound `CCCSc1nnc(-c2cnn(-c3ccccc3)c2-n2cccc2)n1C`, the outcome was inactive.

On to `Cc1cccc(C(=O)NC(=S)NNC(=O)COc2ccc(Cl)cc2)c1`, for which the activation was 140% (active). Still for that read-out and setting: the value for `Cc1cccc(NC(=S)NNC(=O)c2csc3c2CCC(C)C3)c1` (stereo not given) was 193% (active). With `O=C(COC(=O)c1cc(S(=O)(=O)N2CCOCC2)ccc1O)NCCc1ccccc1`, the outcome was inactive. Still for that read-out and setting: the value for `CC(=O)N[C@H]1[C@H](OC2CCCCC2)O[C@H](COC(C)=O)[C@@H](OC(C)=O)[C@@H]1OC(C)=O` was “inactive”. Regarding `C=CCn1c(=S)[nH]c2scc(-c3cccs3)c2c1=O`, the activation is 620% (active). For the compound `Cc1ncc(CN2CCC(CO)(CCc3ccccc3)CC2)s1`, the result was inactive. Turning to `COc1ccc(C(=O)NC(=S)N(Cc2ccccc2)Cc2ccccc2)cc1`, the activation was 385% (active). Still for that read-out and setting: the value for `C=CCN(CC=C)C(=S)NC(=O)Cc1cccc2ccccc12` was 210% (active). `CC(C)Cc1ccc(C(C)C(=O)Nc2ccc(O)cc2)cc1` (stereo not given): the result was inactive. `O=C1Nc2cc(C(=O)NCCCN3CCOCC3)ccc2S/C1=C/c1cccc(Cl)c1`: the outcome was inactive.

Turning to `O=c1c2ccccc2sn1-c1ccccc1`, the activation is 180% (active).

Turning to `Cc1cc(C)nc(N(C#N)CC(=O)c2ccccc2)n1`, the outcome was inactive. Consider `COc1ccc2nc(N3C(=O)/C(=C/c4ccccc4)NC3=S)sc2c1`, for which the activation was 380% (active). In the case of `O=c1c2c(-c3ccco3)csc2nc(SCc2cn3cccnc3n2)n1-c1ccccc1`, the outcome was inactive. Consider `COc1cccc(N(C(=O)Cn2nnc(-c3ccc(C)o3)n2)C(C(=O)NC2CCCC2)c2ccncc2)c1` (stereo not given), for which the outcome was inactive.

As to `CCOC(=O)C(C)Oc1cccc2c(=O)n(CC(=O)NCc3ccc4c(c3)OCO4)ccc12` (stereo not given), the result was inactive. Take `CCC(O)(CC)C(=O)NN(C(=O)CCl)c1ccccc1`: the outcome was inactive. Still for that read-out and setting: in the case of `CCCC(=O)Nc1ccc(S(=O)(=O)N2CCC(c3nc4ccccc4[nH]3)CC2)cc1` it was “inactive”; in that of `OC(C#CCCN1CCCCC1)(c1ccccc1)c1ccccc1`, “inactive”. For the compound `O=C1C(C2=C(O)c3ccccc3C2=O)=Nc2ccccc21`, the activation is 225% (active). Take `Cc1ccc(-c2c(C)n([O-])c3c([n+]2=O)CCCC3)o1`: the result was inactive.

On to `O=C(c1cccnc1)N1N=C2CCCCCC2C1(O)C(F)(F)F` (stereo not given), for which the result was inactive.

Take `CCOC(=O)c1c(NC(=S)NC)sc2c1CC(C)(C)SC2`: the activation is 498% (active). With `CC1=CC(=O)C(C(C)C)=CC1=NC(=O)c1ccc(C)cc1`, the outcome was inactive.

Consider `CC1CN(C(=S)NC(=O)c2ccc(Cl)cc2)CC(C)O1` (stereo not given), for which the activation was 144% (active).

As to `CCN(CC)c1ccc(/C=N/Nc2nc3ccccc3[nH]2)c(O)c1`, the result was inactive. Still for that read-out and setting: in the case of `S=C(Nc1ccc(Br)cc1)N1CCn2cccc2C1c1cccnc1` (stereo not given) it was “inactive”.
